Data set [1] can be described thus: Induction of Top2-mediated catenation of DNA. The format is functional.
A short description of data set [2]: Cytotoxicity against human H116 cells by disk diffusion assay. The data set is classed as cell-based. A general note: A growth-free zone around the sample is the usual read-out of agar diffusion tests.
For data set [3], the system named is Saccharomyces cerevisiae. Kind of data set: Inhibition of Saccharomyces cerevisiae top1delta by yeast halo assay. The data set is classed as functional, organism-based. The method, boiled down:
(§1)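 Diploid S. cerevisiae BY4743 (top1∆ or wild type) from overnight culture seeded into YPD-H agar (YPD buffered with 25 mM HEPES, pH 7) and cooled 30 min. DMSO stocks were pin-transferred at 200 nL into the agar. Plates read by absorbance at 544 nm, growth-inhibition halo diameter measured, and top1∆ growth compared with wild type.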

In data set [4] the test system is Saccharomyces cerevisiae. Kind of data set: Inhibition of wild type Saccharomyces cerevisiae by yeast halo assay. The data set is classed as functional, organism-based. The method, boiled down: as §1
A short description of data set [5]: Cytotoxicity against human H116 cells by clonogenic assay after 2 hrs. The format is cell-based. Particulars: h116, 2 h. The method, boiled down: (§2)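 Clonogenic survival of human colon H-116 cells over a range of concentrations, exposed for 2, 24 or 168 h (168 h being continuous over the 7-day incubation). Value reported as the concentration giving 10% surviving fraction (S10), read from the concentration-response curve.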

A short description of data set [6]: Cytotoxicity against human H116 cells by clonogenic assay after 24 hrs. Particulars: h116, 24 h. The format is cell-based. The method in brief: as §2
A short description of data set [7]: Cytotoxicity against human H116 cells by clonogenic assay after 168 hrs. The format is cell-based. Particulars: h116, 168 h. The method, boiled down: as §2
In data set [8] the test system is Saccharomyces cerevisiae. Kind of data set: Inhibition of Saccharomyces cerevisiae top1delta in liquid culture. The data set is classed as functional. The method in brief: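 Diploid S. cerevisiae BY4743 top1∆ and wild type grown in 100 µL liquid cultures with six 2-fold dilutions of compound alongside DMSO controls. Absorbance at 544 nm read every 30 min. Doubling time computed at each concentration and compared with the DMSO doubling time; LC50 derived.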

The LC50 is the concentration that kills 50% of the test population. Higher therefore signals a less lethal substance.

The source made the active and inactive calls. The calls are words filed in the database; no cut-off is given here.

On to `Cn1ccc2c(c1=O)C(=O)c1nccc3c1c-2nc1ccccc13`, for which the result in data set [1] was Active.

Regarding `CCC/C=C/CCCCCCCCCC[C@]1(C)OC(=O)[C@@H](CO)[C@@H]1O` [AMPHIASTERIN B1], the Activity result in data set [2] is on record as “Not Active”. Also, the outcome in the data set with Saccharomyces cerevisiae [3] and with Saccharomyces cerevisiae [4] was inactive.

`CNc1c2c(c3nc4ccccc4c4c3c1N=C4)NCCC2=O` [PLAKINIDINE A]: the Activity entry in data set [2] is “Active”; in data set [5] it was 20 µg/mL; in data set [6], 1.5 µg/mL; in data set [7], 150 ng/mL. For the same compound, the outcome in the data set with Saccharomyces cerevisiae [3] and in the data set on Saccharomyces cerevisiae [4] was inactive.

As for `CCC/C=C/CCCCCCCCCCCC[C@]1(C)OC(=O)[C@@H](CO)[C@@H]1O` [AMPHIASTERIN B2], the Activity entry in data set [2] is on record as “Not Active”. In addition, the outcome in the data set with Saccharomyces cerevisiae [3] and in the data set on Saccharomyces cerevisiae [4] was inactive.

As to `O=C1CCNC2=C1C(=O)c1[nH]cc3c1c2nc1ccccc13` [PLAKINIDINE E], the values for the Activity entry (in data set [2]; in the data set on Saccharomyces cerevisiae [3]; with Saccharomyces cerevisiae [4]) were “Not Active”, “Toxic” and “Non-toxic”, respectively. In the data set on Saccharomyces cerevisiae [8], this compound returned an LC50 of 33 µM.

These data come from ChEMBL document CHEMBL1139207, “Pyrroloacridine alkaloids from Plakortis quasiamphiaster: structures and bioactivity” (J Nat Prod, 2007).
